For data set [1], the system named is Mus musculus. Put plainly: Antifibrotic activity in CCl4-induced BALB/c mouse model of liver fibrosis assessed as reduction in liver fibrosis area at 15 mg/kg, po administered once daily for 6 weeks by alpha-SMA staining based microscopy. The class given is functional, organism-based. In outline: (§1)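 Female BALB/c mice given CCl4 i.p. (1 mL/kg of 25% CCl4 in olive oil) twice weekly for 6 weeks; sacrificed 48 h after last dose. Test articles oral, once daily: prophylactic weeks 1-6 or therapeutic weeks 4-6; imatinib control 50 mg/kg daily weeks 1-6. One formalin-fixed liver lobe stained for Picro Sirius Red and α-SMA; fibrotic area as % of total liver area; mean ± SEM, one-way ANOVA with Dunnett's test.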

In data set [2] the test system is Mus musculus. Description: Antifibrotic activity in CCl4-induced BALB/c mouse model of liver fibrosis assessed as reduction in liver fibrosis area at 5 to 15 mg/kg, po administered once daily at week 4 to 6 by alpha-SMA staining based microscopy. The class given is functional, organism-based. An outline of the steps:
as §1

The test system of data set [3] is Mus musculus. Put plainly: Effect on plasma AST level in CCl4-induced BALB/c mouse model of liver fibrosis at 15 mg/kg, po administered once daily for 6 weeks. It counts as ADME, organism-based. The note with it: in vivo, 1008 h. An outline of the steps:
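CCl4 liver fibrosis in female BALB/c mice: CCl4 i.p. (1 mL/kg 25% in olive oil) twice weekly for 6 weeks, sacrifice 48 h after final injection. Oral once-daily dosing weeks 1-6 or weeks 4-6; imatinib 50 mg/kg daily weeks 1-6. ALT and AST measured in plasma.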

A short description of data set [4]: Stability in human microsomes assessed as half life. The class given is ADME, Microsome.
Data set [5] is described as follows: Stability in human plasma assessed as half life. It counts as ADME, cell-free.
Data set [6] can be described thus: Stability in rat plasma assessed as half life. The class given is ADME, cell-free.
A short description of data set [7]: Protein binding in dog plasma. The class given is ADME, cell-free, Canis lupus familiaris. The note with it: read-out: PPB (converted).
Data set [8] deals with T1, Lysyl oxidase homolog 2 (Homo sapiens, UniProt Q9Y4K0).
T1 sequence (Q9Y4K0 whole entry): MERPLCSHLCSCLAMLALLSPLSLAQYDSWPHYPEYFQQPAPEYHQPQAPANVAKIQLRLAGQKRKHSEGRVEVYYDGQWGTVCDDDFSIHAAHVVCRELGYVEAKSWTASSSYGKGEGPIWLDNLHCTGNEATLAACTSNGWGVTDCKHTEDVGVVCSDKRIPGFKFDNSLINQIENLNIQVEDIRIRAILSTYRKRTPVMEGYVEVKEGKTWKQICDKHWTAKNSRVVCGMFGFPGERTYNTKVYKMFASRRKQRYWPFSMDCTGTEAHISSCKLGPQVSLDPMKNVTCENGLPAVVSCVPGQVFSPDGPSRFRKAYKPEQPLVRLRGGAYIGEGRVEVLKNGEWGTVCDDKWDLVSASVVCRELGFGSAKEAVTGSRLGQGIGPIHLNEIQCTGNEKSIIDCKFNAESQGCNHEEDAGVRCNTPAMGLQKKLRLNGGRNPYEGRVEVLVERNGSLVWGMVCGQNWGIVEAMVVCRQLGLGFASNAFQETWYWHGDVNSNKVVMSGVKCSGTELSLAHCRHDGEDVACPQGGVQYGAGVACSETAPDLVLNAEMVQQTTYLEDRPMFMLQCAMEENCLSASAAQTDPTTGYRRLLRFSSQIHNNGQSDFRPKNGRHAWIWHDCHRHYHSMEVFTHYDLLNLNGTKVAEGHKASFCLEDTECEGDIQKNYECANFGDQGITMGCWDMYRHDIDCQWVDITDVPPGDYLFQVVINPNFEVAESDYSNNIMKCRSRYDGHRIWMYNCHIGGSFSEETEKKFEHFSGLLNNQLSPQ
Put plainly: Substrate activity at recombinant human C-terminal His-tagged […] (1-774 residues) expressed in mouse myeloma cells assessed as oxidative turnover at 30 uM measured after 30 mins by horseradish peroxidase-coupled amplex red reagent-based fluorescence assay relative to DMSO. The class given is ADME, cell-based. Conditions: 0.5 h. In outline:
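LOXL2 incubated with compound, no substrate present. Hydrogen peroxide generation read by Amplex Red/HRP fluorescence (ex 565, em 590 nm). Oxidative turnover at 30 min expressed relative to DMSO.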

In data set [9] the target is T1, Lysyl oxidase homolog 2. Put plainly: Inhibition of LOXL2 in human IMR90 cells using putrescine as substrate preincubated with enzyme for 30 mins followed by substrate addition and measured every 2.5 mins for 30 mins by Amplex-Red oxidation assay. The class given is cell-based. In outline: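 IMR90 fibroblasts grown in MEM/10% FBS to 80% confluence, then 48-72 h in phenol-red-free 0.1% FBS medium. Conditioned medium concentrated 40-fold (10 kDa). LOX and LOXL2 separated on a 50 kDa filter in 6 M urea/borate, then diluted back to 1.2 M urea. Preincubated 30 min at 37 °C with compound; Amplex Red/HRP/putrescine readout every 2.5 min over 30 min.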

Data set [10] deals with T2, Lysyl oxidase homolog 2 (Rattus norvegicus, UniProt B5DF27).
T2 sequence (B5DF27 whole entry): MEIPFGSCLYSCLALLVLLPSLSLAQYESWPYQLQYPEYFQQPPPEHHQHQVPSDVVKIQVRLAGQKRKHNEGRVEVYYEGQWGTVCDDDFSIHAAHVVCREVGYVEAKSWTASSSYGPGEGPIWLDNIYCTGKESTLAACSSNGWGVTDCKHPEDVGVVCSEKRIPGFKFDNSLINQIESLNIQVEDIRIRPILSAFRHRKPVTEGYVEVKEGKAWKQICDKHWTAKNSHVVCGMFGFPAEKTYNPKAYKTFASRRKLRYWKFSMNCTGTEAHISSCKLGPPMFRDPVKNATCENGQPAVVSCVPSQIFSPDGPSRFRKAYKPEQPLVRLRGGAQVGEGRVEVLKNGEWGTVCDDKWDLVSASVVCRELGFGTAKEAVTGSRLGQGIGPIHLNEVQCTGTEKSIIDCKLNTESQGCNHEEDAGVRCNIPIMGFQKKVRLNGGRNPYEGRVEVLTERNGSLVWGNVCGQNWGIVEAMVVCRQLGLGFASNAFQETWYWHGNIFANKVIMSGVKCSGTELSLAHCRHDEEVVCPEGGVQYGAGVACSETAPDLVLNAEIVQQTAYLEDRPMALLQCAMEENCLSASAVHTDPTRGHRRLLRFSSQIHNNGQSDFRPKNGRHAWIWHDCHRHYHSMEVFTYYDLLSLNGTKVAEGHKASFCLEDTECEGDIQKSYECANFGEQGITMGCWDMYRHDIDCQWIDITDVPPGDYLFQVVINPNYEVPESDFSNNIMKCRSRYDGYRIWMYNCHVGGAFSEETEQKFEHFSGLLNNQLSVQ
Put plainly: Inhibition of recombinant rat LOLX2 using putrescine as substrate preincubated with enzyme for 30 mins followed by substrate addition and measured every 2.5 mins for 30 mins by Amplex-Red oxidation assay.

Data set [11] in a line: Protein binding in rat plasma. It counts as ADME, cell-free. The note with it: read-out: PPB (converted).

Calls of active or inactive are those of the source. Some results are limits rather than exact numbers.

The half-life is the time needed for the level to fall by half in the phase considered. As a reminder, the IC50 is the midpoint of a concentration-inhibition curve.

Consider `CCOC(=O)c1ccc2c(c1)c(-c1cccc(S(=O)(=O)N(C)C)c1)c(C)n2C/C(F)=C/CN.Cl`, for which the inhibition entry in the data set with Mus musculus [1] and in the data set on Mus musculus [2] was “Active” in each case. Besides, the Activity entry in the data set on Mus musculus [3] is listed as “Non-Toxic”.
On to `Cc1c(-c2cccc(S(=O)(=O)N(C)C)c2)c2cc(C(=O)O)ccc2n1C/C(F)=C/CN.Cl`, for which the half-life was more than 1.5 h in data set [4], more than 2 h in data set [5] and more than 2 h in data set [6]. For the same compound, the fraction unbound in data set [7] was 0.14; in data set [11] it was 0.12. Also, the “fold change (FC)” value at Lysyl oxidase homolog 2 [8] is reported as 1. Besides, the values for the 50% inhibitory concentration (IC50) at Lysyl oxidase homolog 2 [9] and at Lysyl oxidase homolog 2 [10] were 9 nM and 6 nM, respectively.
